MC4R antag cAMP – MC4R antagonists of cAMP signaling, primary screen, cell-based, TR-FRET, antagonist arm of biased-ligand search. Melanocortin receptor 4 (Homo sapiens), P32245. MC4R-expressing cells, MTII-stimulated cAMP, LANCE TR-FRET. inhibition, % at 6.5 µM. 0.48% of 360,000 active;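 active = inhibition above its plate's cutoff, the mean of tested wells on that plate plus 3 SD, cut at about 29% in these data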;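 also: 0% = Melanotan II alone and 100% = Melanotan II plus saturating MCL0020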
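Material – human MC4R-expressing U2OS cells · Repeats – no replicates · Detection – TR-FRET with Eu-cAMP and labeled anti-cAMP, 671 nm · Times – compound 30 min, challenge 1 h, detection 1 h · Compound – single nominal compound dose of 6.5 µM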
NR1D1 modulator – modulators of Rev-erb alpha DNA binding, primary screen, biochemical, FITC-DNA, fluorescence polarization, uHTS; Nuclear receptor subfamily 1 group D member 1 (Homo sapiens), P20393; Rev-erbα–FITC-DNA binding, 90 min; activity, % at 10 µM; 0.79% of 370,000 active; AID 1259318, 2017;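 active = activity above about 14%, limit read from the data; passing the limit was not always enough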;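 also: 0% = DMSO wells with 35 nM protein and 100% = DMSO wells with 750 nM protein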
Target sequence (P20393 whole entry, looked up): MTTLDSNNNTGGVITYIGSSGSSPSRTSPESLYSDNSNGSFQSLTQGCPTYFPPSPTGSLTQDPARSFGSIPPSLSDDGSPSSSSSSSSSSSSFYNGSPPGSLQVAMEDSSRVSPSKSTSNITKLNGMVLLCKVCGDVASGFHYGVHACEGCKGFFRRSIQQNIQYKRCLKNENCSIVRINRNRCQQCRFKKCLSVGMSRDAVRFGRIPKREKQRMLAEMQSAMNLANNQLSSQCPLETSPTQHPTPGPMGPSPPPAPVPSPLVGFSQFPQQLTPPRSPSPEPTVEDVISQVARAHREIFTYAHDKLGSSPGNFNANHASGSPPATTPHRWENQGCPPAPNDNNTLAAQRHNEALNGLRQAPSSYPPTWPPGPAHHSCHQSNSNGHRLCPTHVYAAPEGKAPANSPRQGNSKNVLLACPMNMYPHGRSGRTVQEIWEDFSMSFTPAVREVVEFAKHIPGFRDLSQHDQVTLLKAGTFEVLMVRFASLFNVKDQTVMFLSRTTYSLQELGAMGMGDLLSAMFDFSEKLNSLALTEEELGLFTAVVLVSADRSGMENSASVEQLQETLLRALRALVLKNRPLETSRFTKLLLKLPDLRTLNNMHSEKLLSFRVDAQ
MC4R barr agon – MC4R agonists recruiting beta-arrestin, primary screen, cell-based, luminescence, agonist arm of biased-ligand search; U2OS MC4R beta-arrestin complementation; percent of melanotan II response, DMSO zero; activation, % at 8.9 µM; 0.98% of 360,000 active; AID 540308, 2011;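 active = activation above a per-plate cutoff, the mean activation of sample wells on that plate plus 3 SD, cut at about 8% in these data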
NTR1 agonist – agonists of human NTR1, primary screen, imaging, U2OS cells, beta-arrestin-GFP, high content; 0.17% of 330,000 active; activation, % at 20 µM; NTR1-U2OS beta-arrestin-GFP spot imaging, agonist mode;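 active = activation at or above 40% of the spot to cytoplasm intensity ratio, with at least 20 cells analyzed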;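 also: 0% = DMSO without peptide and 100% = 100 nM NTR1 peptide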
PG9 binder – binders of HIV-1 gp120 antibody PG9, primary screen, biochemical, TR-FRET. 0.43% of 360,000 active. inhibition, % at 6.7 µM. HIV-1 gp120 / PG9 antibody interaction. TR-FRET gp120-PG9 antibody binding; in the data active = inhibition above about 8.5%
MC4R barr conf – MC4R beta-arrestin agonists, retest, confirmation, cell-based, luminescence, U2OS | shares compounds with MC4R barr agon | U2OS MC4R beta-arrestin recruitment; scaled DMSO 0%, Melanotan II 100% | activation, % at 8.9 µM | 31% of 2,400 active | AID 602192, 2012;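 active = mean activation across replicates above the hit cutoff set in the earlier primary screen, cut at about 8% in these data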
MOR-DOR barr ag – agonists of MOR-DOR heterodimerization, counter-screen for MC4R biased agonist project, cell-based, luminescence | shares compounds with MC4R barr agon | U2OS PathHunter beta-arrestin, beta-gal luminescence; percent of deltorphin B response, DMSO zero | activation, % at 9.2 µM | 5.8% of 2,400 active | AID 602194, 2012;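 active = mean activation across replicates exceeds the hit threshold derived in the earlier primary screen, cut at about 18% in these data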;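 also: 100% = deltorphin B at 0.9 µM final and 0% = DMSO alone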
* hit, by the source's call; x = not tested or not shown. Shown are actives, neighbours in structure and some others; about 2.5% of the full set was active somewhere.

SMILES	MC4R antag cAMP	NR1D1 modulator	MC4R barr agon	NTR1 agonist	PG9 binder	MC4R barr conf	MOR-DOR barr ag
COC(=O)[C@]12C[C@H](CC(=O)N3CCC(c4ccccc4)CC3)C(=O)N(CCc3ccc(OC)c(OC)c3)C1=C[C@H](COCc1ccccc1)O[C@@H]2C	x	0	x	x	x	x	x
COc1cc(/C=C/C(=O)OCC(=O)NCCc2ccc(F)cc2)ccc1OC(F)F	11	-1	10*	4	-3	3	4
O=C(NCCc1ccccc1)OCc1cn(-c2cccc(Cl)c2)nn1	x	-3	x	x	x	x	x
COc1ccc(C(=O)Nc2ccc(C(=O)OCC(=O)c3ccccc3)cc2)cc1	3	2	0	1	1	x	x
CCOc1ccc(Cn2c3ccc(OC)cc3c3nc4ccccc4nc32)cc1	-2	-20	30*	x	-1	38*	15
CCCc1cc(=O)oc2c(C)c(OCC(=O)NCCCN3CCOCC3)ccc12	8	1	-1	0	-2	x	x
CCOC(=O)[C@@]12CN(C(=O)OC(C)(C)C)CC=C1N(Cc1ccc(OC)cc1)C(=O)[C@H]2CC(=O)NCC12CC3CC(CC(C3)C1)C2	x	-2	x	x	x	x	x
CCOC(=O)C1=C(c2ccccc2)NC(N)=NC1c1ccc(OCc2ccc(C(=O)OC)cc2)cc1 (stereo not drawn)	13	-1	14*	24	-2	6	9
CC(=O)NNC(=O)c1cc2c3ccccc3n(C)c2s1	-3	4	-2	0	-1	x	x
COc1ccc(-c2sc3ccc(N4CCOCC4)cc3c2C#CC2(O)CCCCC2)cc1	6	5	32*	10	-2	45*	11
COC(=O)Cc1ccc(NC(=O)c2ccc(Br)o2)cc1	5	4	0	-1	1	x	x
COc1ccc(CCNC(=O)CCSc2nc(-c3ccco3)cc(C(F)(F)F)n2)cc1	-1	10	18*	2	1	-1	2
COc1cc(CNC(=O)Nc2nc(C(N)Cc3ccc(C(F)(F)F)cc3)cs2)cc(OC)c1OC (stereo not drawn)	-1	0	10*	x	0	1	4
CCN1C(=O)/C(=C/C=C2/Sc3ccccc3N2CCO)SC1=S	0	14	-3	-3	-2	x	x
COc1ccc(-c2sc3cc4c(cc3c2C#CC2(N)CCCCC2)OCO4)cc1	3	-4	16*	16	-1	6	4
CCOC(=O)c1c(NC(=O)Cn2cnc([N+](=O)[O-])n2)sc2c1CCCC2	-4	4	2	6	-1	x	x
CC(C)OC(=O)c1c(NC(=O)Cn2cnc([N+](=O)[O-])n2)sc2c1CCCC2	11	6	9.9*	4	2	0	4
Clc1cccc(-c2cc3nc(NCCOc4ccccc4)ccn3n2)c1	2	9	11*	x	0	2	4
CC1Sc2ccc(C(=O)OCc3ccccc3Cl)cc2NC1=O (stereo not drawn)	12	-3	35*	7	0	3	6
Fc1ccccc1/C=N/Nc1nc2ccccc2o1	-1	-4	13*	0	0	-1	5
Cc1nn(-c2ccccc2)c2sc(C(=O)NNC(=O)COc3ccccc3)cc12	-5	-3	2	2	2	x	x
COc1ccc(F)cc1-c1cc(NC=O)c2ncc(-c3cccc(C(F)(F)F)c3)n2c1	-23	-5	10*	x	0	6	2
COc1ccc(-c2csc(NC(=O)c3nc(-c4ccccc4)oc3C)n2)cc1	-3	8	12*	1	0	2	4
CCOC(=O)N1CCC(N2C(=O)c3ccc(C(=O)O)cc3C2=O)CC1	10	-6	0	1	-3	x	x
COc1cccc(C(=O)Nc2nnc(-c3ccccc3)s2)c1	-4	13	13*	x	5	2	1
SMILES	MC4R antag cAMP	NR1D1 modulator	MC4R barr agon	NTR1 agonist	PG9 binder	MC4R barr conf	MOR-DOR barr ag
O=C(N/N=C/c1ccc(O)cc1)c1ccc(COc2cc(Cl)ccc2Cl)o1	5	0	26*	12	-2	40*	9
O=C(N[C@@H](Cc1cccnc1)C(=O)N1CCC[C@H]1C(=O)NCCc1ccccc1Cl)C1CC1	x	0	x	x	-2	x	x
C=CCSc1nc(N)c(C#N)c(-c2ccc(C)cc2)c1C#N	-1	17	1	8	0	x	x
COc1cc(-c2nc(-c3ccc(NC(=O)c4ccc5c(c4)OCO5)cc3)no2)cc(OC)c1OC	10	11	23*	10	8	28*	24*
O=C(CN1CCN(Cc2ccccc2Cl)CC1)N/N=C\c1ccccc1F	x	0	x	x	x	x	x
COc1ccc(NC(=O)Nc2nnc(-c3cccs3)s2)cc1	-2	-7	13*	1	-2	0	5
CCc1ccc(OCCNc2cc(N3CCNC(C)C3)ccc2[N+](=O)[O-])cc1 (stereo not drawn)	-3	-3	11*	3	-1	23*	17
C/C(=C\c1ccco1)C1C(C#N)=C(N)Oc2n[nH]c(-c3ccc(C)cc3)c21 (stereo not drawn)	10	-1	16*	0	1	23*	11
Cc1cccc(C)c1NC(=O)Cn1c(=O)c2cccn2c2ccccc21	4	-1	0	-1	7	x	x
COc1ccc(C(=O)C[n+]2ccc3c(c2)nc(Cc2ccccc2)n3C)cc1	x	6	x	x	x	x	x
Nn1c(SCC(=O)Nc2cc(C(F)(F)F)ccc2Cl)nnc1-c1n[nH]c2c1CCC2	x	6	x	x	x	x	x
C=CCOC(=O)N[C@@H](c1cccc(OC)c1)[C@@H](C)/C=C/CC(=O)O	x	-4	x	x	x	x	x
Cc1ccc(N(CC(=O)NC(C)c2ccccc2)S(=O)(=O)c2cccs2)cc1 (stereo not drawn)	5	-1	17*	0	-2	-5	2
C[C@@H]1C(=O)N2N=Cc3cc4ccccc4cc3[C@H]2N2N=Cc3cc4ccccc4cc3[C@@H]12	x	-3	x	x	x	x	x
CCOc1ccc(N(C)c2ccc(/C=C3/SC(=S)NC3=O)cc2)cc1	-2	17	-2	-2	1	x	x
COCCSc1nnc(-c2cccnc2)n1Cc1ccccc1	x	-6	x	x	x	x	x
COc1ccc(Nc2nc(-c3cc4cccc(OC)c4oc3=O)cs2)cc1	-3	-5	20*	1	-1	5	5

Compound activity: PubChem BioAssay, several laboratories
